From ChEMBL document CHEMBL3244017, “Structure--activity relationships of pyrrole amidine antiviral antibiotics. 1. Modifications of the alkylamidine side chain” (J Med Chem, 1979)
Active and inactive are the calls of the source.

What was measured:
[1] = Cytotoxicity against African green monkey BSC1 cells after 24 to 72 hrs by light microscopic analysis; type: cell-based, BSC-1; conditions: chlorocebus aethiops
Summary of the method: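 BSC-1 monkey kidney cells incubated with drug at 37 °C, dissolved in 10% Me₂SO in water. Cell destruction was scored by light microscopy at 24, 48 and 72 h. Toxicity was defined as cell death within 2 days. The maximal nontoxic concentration is the nontoxic level whose twofold increase causes toxicity.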

Human alphaherpesvirus 1 [2] = experiment: Antiviral activity against Herpes simplex virus 1 HF infected in African green monkey BSC1 cells assessed as inhibition of viral progeny production at 200 ug/ml after 20 to 24 hrs by plaque reduction assay relative to control; type: functional; conditions: Human alphaherpesvirus 1, HF, BSC-1
Summary of the method: (§1)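 BSC-1 monkey kidney monolayers in DMEM with 10% fetal bovine serum, infected with HSV-1 strain HF at 10 pfu/cell. Drug, in 10% Me2SO in water, added at infection at the highest noncytotoxic concentration. Cultures held 20–24 h at 37 °C, then sonicated. Progeny titred by plaque assay on BSC-1 (3 h adsorption, agar overlay, 72 h, gentian violet). Inhibition is plaque count with drug versus without.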

BSC-1 [3] = experiment: Inhibition of Herpes simplex virus 1 HF DNA polymerase-mediated DNA synthesis in African green monkey BSC1 cell nucleus at 200 ug/ml after 60 mins by [3H]-TTP incorporation assay relative to control; type: cell-based; conditions: Human alphaherpesvirus 1
Summary of the method: (§2)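 Nuclei were taken from BSC-1 cells 20 h after HSV-1 infection by Dounce homogenization and low-speed spin. They were washed and incubated with drug for 60 min at 37 °C: 8 × 10⁶ nuclei, 80 mM K phosphate pH 7.4, 250 mM sucrose, 6 mM MgCl₂, 0.4 mM CaCl₂, 0.04 mM dATP/dGTP/dCTP, [³H]TTP, 1 mM ATP, PEP/pyruvate kinase, 5 mM EGTA. Read-out was TCA-precipitable radioactivity.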

BSC-1 [4] = experiment: Inhibition of Herpes simplex virus 1 HF DNA polymerase-mediated DNA synthesis in African green monkey BSC1 cell nucleus at 400 ug/ml after 60 mins by [3H]-TTP incorporation assay relative to control; type: cell-based; conditions: Human alphaherpesvirus 1; summary of the method: as §2
BSC-1 [5] = experiment: Inhibition of Herpes simplex virus 1 HF DNA polymerase-mediated DNA synthesis isolated from virus-infected African green monkey BSC1 cells at 25 to 400 ug/ml by [3H]-TTP incorporation assay; type: cell-free; conditions: Human alphaherpesvirus 1
Summary of the method: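 HSV DNA polymerase came from nuclear extracts of BSC-1 cells 12 h post-infection, via 70% ammonium sulfate precipitation and sucrose gradients. Assay: 250 mM KCl, 2 mM MgCl₂, 0.05 mM dGTP/dATP/dCTP, 0.01 mM TTP plus [³H]TTP, 500 µg/mL activated calf thymus DNA, 10 mM Tris-HCl pH 8.1, 0.5 µg/mL BSA. Inhibition relative to drug-free reactions.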

BSC-1 [6] = experiment: Inhibition of Herpes simplex virus 1 HF DNA polymerase-mediated DNA synthesis in African green monkey BSC1 cell nucleus at 25 to 300 ug/ml after 60 mins by [3H]-TTP incorporation assay relative to control; type: cell-based; conditions: Human alphaherpesvirus 1; summary of the method: as §2
Human alphaherpesvirus 1 [7] = experiment: Antiviral activity against Herpes simplex virus 1 HF infected in African green monkey BSC1 cells assessed as inhibition of viral progeny production at 50 ug/ml after 20 to 24 hrs by plaque reduction assay relative to control; type: functional; conditions: Human alphaherpesvirus 1, HF, BSC-1; summary of the method: as §1
BSC-1 [8] = experiment: Inhibition of Herpes simplex virus 1 HF DNA polymerase-mediated DNA synthesis in African green monkey BSC1 cell nucleus after 60 mins by [3H]-TTP incorporation assay relative to control; type: cell-based; conditions: Human alphaherpesvirus 1; summary of the method: as §2
Human alphaherpesvirus 1 [9] = experiment: Antiviral activity against Herpes simplex virus 1 HF infected in African green monkey BSC1 cells assessed as inhibition of viral progeny production at 25 ug/ml after 20 to 24 hrs by plaque reduction assay relative to control; type: functional; conditions: Human alphaherpesvirus 1, HF, BSC-1; summary of the method: as §1

Row | SMILES | MNTC [1] [µg/mL] | inhibition at 200 µg/mL (Human alphaherpesvirus 1 [2]) [%] | inhibition (BSC-1 [3]) [%] | inhibition (BSC-1 [4]) | inhibition (BSC-1 [5]) | inhibition (BSC-1 [6]) | inhibition at 50 µg/mL (Human alphaherpesvirus 1 [7]) [%] | inhibition of viral DNA synthesis (active/not active) (BSC-1 [8]) | inhibition at 25 µg/mL (Human alphaherpesvirus 1 [9]) [%]
1 | Cn1cc(NC=O)cc1C(=O)Nc1cc(C(=O)Nc2cc(C(=O)Nc3ccccc3C(=N)N)n(C)c2)n(C)c1 | > 200 | 96.7 | 65 | Active |  |  |  |  | 
2 | Cn1cc(NC=O)cc1C(=O)Nc1cc(C(=O)Nc2cc(C(=O)Nc3cccc(C(=N)N)c3)n(C)c2)n(C)c1 | > 200 | 97.1 | 65 | Active | Active |  |  |  | 
3 | CC(CC#N)NC(=O)c1cc(NC(=O)c2cc(NC(=O)c3cc(NC=O)cn3C)cn2C)cn1C (stereo not drawn) | > 200 | 84.6 | < 42 | Active |  | Active |  |  | 
4 | CC(CC(=N)N)NC(=O)c1cc(NC(=O)c2cc(NC(=O)c3cc(NC=O)cn3C)cn2C)cn1C (stereo not drawn) | > 200 | 48 | 86 | Active |  |  |  |  | 
5 | Cn1cc(NC(=O)c2cc(NC(=O)c3cc([N+](=O)[O-])cn3C)cn2C)cc1C(=O)NCC(=N)N | 50 |  |  |  |  |  | 98.1 | inactive | 
6 | Cn1cc(NC(=O)c2cc(NC(=O)c3cc([N+](=O)[O-])cn3C)cn2C)cc1C(=O)Nc1ccc(C(=N)N)cc1 | > 200 | 94.8 |  |  |  |  |  | inactive | 
7 | Cn1cc(NC(=O)c2cc([N+](=O)[O-])cn2C)cc1C(=O)Nc1cc(C(=O)Nc2ccccc2C(=N)N)n(C)c1 | > 200 | 96.9 |  |  |  |  |  | inactive | 
8 | Cn1cc(NC(=O)c2cc(NC(=O)c3cc([N+](=O)[O-])cn3C)cn2C)cc1C(=O)Nc1cccc(C(=N)N)c1 | > 200 | 97.2 |  |  |  |  |  | inactive | 
9 | Cn1cc(NC(=O)c2cc(NC(=O)c3cc(NC=O)cn3C)cn2C)cc1C(=O)NCCC(=N)N | 25 |  | 95 | Active | Active |  |  |  | 99.7
10 | Cn1cc(NC(=O)c2cc(NC(=O)c3cc([N+](=O)[O-])cn3C)cn2C)cc1C(=O)NCCC(=N)N | > 200 | 86.5 |  |  |  |  |  | Active | 
11 | Cn1cc(NC(=O)c2cc(NC(=O)c3cc(NC=O)cn3C)cn2C)cc1C(=O)NCC(=N)N | > 200 | 61 | 65 | Active |  |  |  |  | 
12 | CC(CC(=N)N)NC(=O)c1cc(NC(=O)c2cc(NC(=O)c3cc([N+](=O)[O-])cn3C)cn2C)cn1C (stereo not drawn) | > 200 | 93.7 |  |  |  |  |  | Active | 
13 | Cn1cc(NC(=O)c2cc(NC(=O)c3cc(NC=O)cn3C)cn2C)cc1C(=O)NCCC#N | > 200 | 65.5 | 65 | Active |  |  |  |  | 
14 | Cn1cc(NC=O)cc1C(=O)Nc1cc(C(=O)Nc2cc(C(=O)Nc3ccc(C(=N)N)cc3)n(C)c2)n(C)c1 | > 200 | 76.4 | < 42 | Active |  |  |  |  | 
